The source made the active and inactive calls. No cut-off for these calls is given here.
Tests used:
[1] = target: T1, Histone deacetylase 8 (Homo sapiens) (UniProt Q9BY41); assay: Inhibition of HDAC8 (unknown origin)
T1 sequence (whole entry): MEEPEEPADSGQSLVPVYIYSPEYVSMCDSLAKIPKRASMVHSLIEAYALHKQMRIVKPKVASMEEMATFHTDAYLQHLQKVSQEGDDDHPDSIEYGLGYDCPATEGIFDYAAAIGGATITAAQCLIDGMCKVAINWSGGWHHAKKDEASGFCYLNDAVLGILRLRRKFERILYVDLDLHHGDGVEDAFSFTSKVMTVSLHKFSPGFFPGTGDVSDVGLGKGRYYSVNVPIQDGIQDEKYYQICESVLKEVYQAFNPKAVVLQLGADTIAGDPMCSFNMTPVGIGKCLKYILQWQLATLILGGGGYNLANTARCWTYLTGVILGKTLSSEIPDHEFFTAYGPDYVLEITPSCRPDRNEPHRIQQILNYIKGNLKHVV

[2] = target: T2, Histone deacetylase 7 (Homo sapiens) (UniProt Q8WUI4); assay: Inhibition of HDAC7 (unknown origin)
T2 sequence (whole entry): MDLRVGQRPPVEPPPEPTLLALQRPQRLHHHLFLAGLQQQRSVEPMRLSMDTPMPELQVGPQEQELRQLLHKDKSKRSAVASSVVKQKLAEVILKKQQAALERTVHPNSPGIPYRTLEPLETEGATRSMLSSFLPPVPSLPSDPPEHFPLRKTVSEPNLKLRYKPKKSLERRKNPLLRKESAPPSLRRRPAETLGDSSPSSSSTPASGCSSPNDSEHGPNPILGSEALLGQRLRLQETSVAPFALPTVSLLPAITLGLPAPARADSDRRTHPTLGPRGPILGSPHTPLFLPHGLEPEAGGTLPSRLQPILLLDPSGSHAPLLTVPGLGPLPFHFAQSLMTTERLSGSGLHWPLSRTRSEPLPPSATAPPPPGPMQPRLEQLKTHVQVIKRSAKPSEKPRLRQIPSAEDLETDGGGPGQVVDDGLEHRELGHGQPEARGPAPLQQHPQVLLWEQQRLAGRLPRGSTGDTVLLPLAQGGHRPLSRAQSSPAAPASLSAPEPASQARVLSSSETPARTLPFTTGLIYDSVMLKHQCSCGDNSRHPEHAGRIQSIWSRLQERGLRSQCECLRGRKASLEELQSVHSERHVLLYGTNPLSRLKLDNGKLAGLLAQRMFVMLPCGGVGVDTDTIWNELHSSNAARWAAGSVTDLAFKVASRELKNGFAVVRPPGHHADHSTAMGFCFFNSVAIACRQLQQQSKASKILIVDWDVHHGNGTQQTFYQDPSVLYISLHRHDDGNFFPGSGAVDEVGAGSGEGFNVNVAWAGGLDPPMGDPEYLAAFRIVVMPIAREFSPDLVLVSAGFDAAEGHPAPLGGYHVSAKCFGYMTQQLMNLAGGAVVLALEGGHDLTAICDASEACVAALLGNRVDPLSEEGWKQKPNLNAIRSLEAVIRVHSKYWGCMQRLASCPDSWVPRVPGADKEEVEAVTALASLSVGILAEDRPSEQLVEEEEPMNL

Plasma = assay: Metabolic stability in mouse plasma; type: ADME, cell-free
[3] = Clearance in rat; type: ADME, organism-based; details: in vivo
[4] = target: T3, NAD-dependent protein deacetylase sirtuin-1 (Homo sapiens, UniProt Q96EB6); assay: Inhibition of His-tagged human recombinant SIRT1 expressed in Escherichia coli using Cbz-Lys(Ac)-AMC as substrate by fluorescence assay
T3 sequence (Q96EB6 whole entry): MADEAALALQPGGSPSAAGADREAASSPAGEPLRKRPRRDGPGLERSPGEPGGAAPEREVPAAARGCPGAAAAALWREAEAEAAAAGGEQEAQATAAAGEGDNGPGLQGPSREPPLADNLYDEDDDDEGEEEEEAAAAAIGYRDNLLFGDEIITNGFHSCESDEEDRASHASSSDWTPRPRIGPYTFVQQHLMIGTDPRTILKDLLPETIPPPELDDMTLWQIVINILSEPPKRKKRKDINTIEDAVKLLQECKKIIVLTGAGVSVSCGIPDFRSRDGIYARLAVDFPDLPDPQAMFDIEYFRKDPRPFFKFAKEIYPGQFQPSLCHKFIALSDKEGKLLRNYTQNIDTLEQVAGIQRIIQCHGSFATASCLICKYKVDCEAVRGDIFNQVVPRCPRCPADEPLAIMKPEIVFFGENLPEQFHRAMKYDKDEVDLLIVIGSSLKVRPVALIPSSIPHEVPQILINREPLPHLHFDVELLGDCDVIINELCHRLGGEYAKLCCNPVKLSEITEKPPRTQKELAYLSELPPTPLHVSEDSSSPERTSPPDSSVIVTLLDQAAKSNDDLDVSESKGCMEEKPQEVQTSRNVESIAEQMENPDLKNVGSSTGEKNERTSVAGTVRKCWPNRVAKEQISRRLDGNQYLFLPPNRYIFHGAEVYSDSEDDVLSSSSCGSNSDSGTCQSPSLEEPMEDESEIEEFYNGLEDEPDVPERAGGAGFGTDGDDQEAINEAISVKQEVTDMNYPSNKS

[5] = target: T4, NAD-dependent protein deacetylase sirtuin-1 (Homo sapiens) (UniProt Q96EB6); assay: Inhibition of SIRT1-mediated endogenous p53 deacetylase activity in human Namalwa cells assessed as concentration required to […] to twice the basal level after 3 hrs by ELISA; type: cell-based
T4 sequence (whole entry): T3 sequence (Q96EB6 whole entry)
Procedure, shortened: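 Namalwa cells, 50,000/well, were exposed 3 h at 37 °C, 5% CO2, to 0.005–50 µM final (0.95% DMSO). Lysates were ELISA-captured on anti-p53 (DO-1), probed overnight with anti-acetyl-Lys382-p53, then HRP conjugate and Amplex Red (15 min; ex 550/em 610 nm). IC2xB is the concentration doubling basal (lowest) fluorescence. Means of three experiments.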

[6] = Half life in rat; type: ADME, organism-based; details: in vivo
[7] = Oral bioavailability in rat; type: ADME, organism-based; details: in vivo
[8] = target: T5, NAD-dependent protein deacetylase sirtuin-2 (Homo sapiens, UniProt Q8IXJ6); assay: Inhibition of His-tagged human recombinant SIRT2 expressed in Escherichia coli using Cbz-Lys(Ac)-AMC as substrate by fluorescence assay
T5 sequence (Q8IXJ6 whole entry): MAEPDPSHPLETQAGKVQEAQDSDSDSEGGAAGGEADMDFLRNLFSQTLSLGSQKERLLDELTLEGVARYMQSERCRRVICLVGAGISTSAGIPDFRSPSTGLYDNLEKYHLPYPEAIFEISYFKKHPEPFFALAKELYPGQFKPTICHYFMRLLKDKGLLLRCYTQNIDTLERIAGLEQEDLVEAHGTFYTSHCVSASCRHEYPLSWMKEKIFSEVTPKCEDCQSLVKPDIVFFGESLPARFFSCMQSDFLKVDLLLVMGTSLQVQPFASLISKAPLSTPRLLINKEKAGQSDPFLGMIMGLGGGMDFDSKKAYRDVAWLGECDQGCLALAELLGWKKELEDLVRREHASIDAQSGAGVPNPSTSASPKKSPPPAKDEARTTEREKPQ

Row | Structure (SMILES) | inhibition [1] | inhibition [2] | IC50 [4] [µM] | further results
1 | NC(=O)C1CCCc2c(-c3ccc(Cl)c(F)c3)n[nH]c21 (racemic) | inactive | inactive | 2.6 | 
2 | NC(=O)C1CCCc2c(-c3ccc(Br)cc3)n[nH]c21 (racemic) | inactive | inactive | 1.9 | INH [5]: 1.5 µM
3 | Cc1ccc(-c2n[nH]c3c2CCCC3C(N)=O)cc1 (racemic) | inactive | inactive | 6.2 | 
4 | NC(=O)C1CCCc2c(-c3cc4ccccc4s3)n[nH]c21 (racemic) | inactive | inactive | 1.7 | IC50 [8]: 5.3 µM
5 | NC(=O)C1CCCc2c(-c3cc4ccccc4o3)n[nH]c21 (racemic) | inactive | inactive | 3.1 | IC50 [8]: 9 µM
6 | NC(=O)C1CCCc2c(-c3nc4ccccc4s3)n[nH]c21 (racemic) | inactive | inactive | 2.2 | INH [5]: 0.9 µM; IC50 [8]: 8.3 µM
7 | Cn1c(-c2n[nH]c3c2CCCC3C(N)=O)cc2ccccc21 (racemic) | inactive | inactive | 2.7 | IC50 [8]: 7.8 µM
8 | CC1(C)Cc2c(-c3ccc(Cl)c(Cl)c3)n[nH]c2C(C(N)=O)C1 (racemic) | inactive | inactive |  | 
9 | CNC(=O)C1CCCc2c(-c3ccc(Cl)cc3)n[nH]c21 (racemic) | inactive | inactive |  | 
10 | Cn1c(-c2n[nH]c3c2CC(C)(C)CC3C(N)=O)cc2ccccc21 (racemic) | inactive | inactive |  | 
11 | Cn1c(-c2n[nH]c3c2CCCC3C(N)=O)cc2cc(Cl)ccc21 (racemic) | inactive | inactive |  | 
12 | Cn1cc(-c2n[nH]c3c2CCCC3C(N)=O)c2ccccc21 (racemic) | inactive | inactive |  | 
13 | NC(=O)C1CCCCCc2c(-c3ccc(Cl)cc3)n[nH]c21 (racemic) | inactive | inactive |  | 
14 | NC(=O)C1CCCc2c(-c3cccc(Cl)c3)n[nH]c21 (racemic) | inactive | inactive |  | 

Further lines, with some results ahead:

Row | inhibition [1] | inhibition [2] | IC50 [4] [µM] | Structure (SMILES) | further results
15 | inactive | inactive |  | NC(=O)C1CC(c2ccccc2)Cc2c(-c3ccc(Cl)cc3)n[nH]c21 (mixture of isomers) | 
16 | inactive | inactive | 1 | NC(=O)C1CCCc2c(-c3ccc(Cl)cc3)n[nH]c21 (racemic) | Stability (Plasma): Stable; clearance [3]: 30 mL/min/kg; INH [5]: 0.5 µM; half-life [6]: 1.1 h; bioavailability [7]: 20%
17 |  |  | 1.2 | NC(=O)C1CCCc2c(-c3ccc(Cl)c(Cl)c3)n[nH]c21 (racemic) | INH [5]: 1.2 µM; IC50 [8]: 14.8 µM
18 | inactive | inactive | 11 | NC(=O)C1CCCc2c(-c3cc(Br)cs3)n[nH]c21 (racemic) | 
19 | inactive | inactive | 2.1 | NC(=O)C1CCCCc2c(-c3ccc(Cl)cc3)n[nH]c21 (racemic) | INH [5]: 0.8 µM; IC50 [8]: 6.8 µM
20 | inactive | inactive |  | CC1(C)CCC(C(N)=O)c2[nH]nc(-c3ccc(Cl)cc3)c21 (racemic) | 
21 | inactive | inactive |  | CC1(C)Cc2c(-c3cc4ccccc4s3)n[nH]c2C(C(N)=O)C1 (racemic) | 
22 | inactive | inactive |  | CC1(C)Cc2c(-c3ccc(Br)cc3)n[nH]c2C(C(N)=O)C1 (racemic) | 
23 | inactive | inactive |  | CCOC(=O)C1CCCc2c(-c3ccc(Cl)c(F)c3)n[nH]c21 (racemic) | 
24 | inactive | inactive |  | COc1ccc(-c2n[nH]c3c2CCCC3C(N)=O)cc1 (racemic) | 
25 | inactive | inactive |  | NC(=O)C1CC2(Cc3c(-c4ccc(Cl)cc4)n[nH]c31)OCCO2 (racemic) | 
26 | inactive | inactive |  | NC(=O)C1CCCc2c(-c3cc4cc(Br)ccc4s3)n[nH]c21 (racemic) | 
27 | inactive | inactive |  | NC(=O)C1CCCc2c(-c3cc4ccccc4[nH]3)n[nH]c21 (racemic) | 
28 | inactive | inactive |  | NC(=O)C1CCCc2c(-c3ccc(C(F)(F)F)cc3)n[nH]c21 (racemic) | 
29 | inactive | inactive |  | NC(=O)C1CCCc2c(-c3ccc(Cl)cc3Cl)n[nH]c21 (racemic) | 
30 | inactive | inactive |  | NC(=O)C1CCCc2c(-c3ccc(F)cc3)n[nH]c21 (racemic) | 
31 | inactive | inactive |  | NC(=O)C1CCCc2c(-c3ccccc3)n[nH]c21 (racemic) | 
32 | inactive | inactive |  | NC(=O)C1CCCc2c(-c3ccccc3Cl)n[nH]c21 (racemic) | 
33 | inactive | inactive |  | NC(=O)C1CCCc2c(-c3cccs3)n[nH]c21 (racemic) | 
34 | inactive | inactive |  | NC(=O)C1CCCc2c(-c3csc4ccccc34)n[nH]c21 (racemic) | 
35 | inactive | inactive |  | NC(=O)C1Cc2ccccc2Cc2c(-c3ccc(Cl)cc3)n[nH]c21 (racemic) | 

From ChEMBL document CHEMBL3425433, “Discovery of bicyclic pyrazoles as class III histone deacetylase SIRT1 and SIRT2 inhibitors” (Bioorg Med Chem Lett, 2015)
